We go through one molecule from ChEMBL document CHEMBL1629616 (Antimicrob Agents Chemother, 2009).

What is called inhibition is the percentage by which the read-out fell short of the control. Usually IC50 stands for the concentration that inhibits the measured activity by half. Broadly, the Ki is a measure of affinity in units of concentration, obtained from inhibition or displacement.

For data set [1], the target named is T1, CYP1A2 (Homo sapiens, UniProt P05177).
T1 sequence (P05177 whole entry): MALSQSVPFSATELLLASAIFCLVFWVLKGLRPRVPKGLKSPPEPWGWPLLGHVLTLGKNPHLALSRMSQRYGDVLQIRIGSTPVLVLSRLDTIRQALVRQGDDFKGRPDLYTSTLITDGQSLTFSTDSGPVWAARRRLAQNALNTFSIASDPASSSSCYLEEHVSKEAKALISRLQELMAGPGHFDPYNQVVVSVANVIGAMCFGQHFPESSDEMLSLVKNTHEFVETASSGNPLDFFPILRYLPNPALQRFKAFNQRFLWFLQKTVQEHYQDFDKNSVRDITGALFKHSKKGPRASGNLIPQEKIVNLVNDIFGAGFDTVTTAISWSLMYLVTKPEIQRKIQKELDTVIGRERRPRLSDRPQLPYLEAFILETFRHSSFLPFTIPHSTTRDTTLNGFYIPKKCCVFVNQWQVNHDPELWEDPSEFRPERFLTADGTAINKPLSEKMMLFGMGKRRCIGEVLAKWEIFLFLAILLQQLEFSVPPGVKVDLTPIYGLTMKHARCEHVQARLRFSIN
The data set can be described thus: Inhibition of CYP1A2 in human liver microsomes assessed as phenacetin O-deethylation at 100 uM after 30 mins. In kind it is ADME, Microsome. Conditions: probe phenacetin (O-deethylation); call rule not given here. On the technique in general: Liver microsomes are a subcellular fraction often used to study metabolism.

Data set [2] concerns the target T2, CYP2A6 (Homo sapiens, UniProt P11509).
T2 sequence (P11509 whole entry): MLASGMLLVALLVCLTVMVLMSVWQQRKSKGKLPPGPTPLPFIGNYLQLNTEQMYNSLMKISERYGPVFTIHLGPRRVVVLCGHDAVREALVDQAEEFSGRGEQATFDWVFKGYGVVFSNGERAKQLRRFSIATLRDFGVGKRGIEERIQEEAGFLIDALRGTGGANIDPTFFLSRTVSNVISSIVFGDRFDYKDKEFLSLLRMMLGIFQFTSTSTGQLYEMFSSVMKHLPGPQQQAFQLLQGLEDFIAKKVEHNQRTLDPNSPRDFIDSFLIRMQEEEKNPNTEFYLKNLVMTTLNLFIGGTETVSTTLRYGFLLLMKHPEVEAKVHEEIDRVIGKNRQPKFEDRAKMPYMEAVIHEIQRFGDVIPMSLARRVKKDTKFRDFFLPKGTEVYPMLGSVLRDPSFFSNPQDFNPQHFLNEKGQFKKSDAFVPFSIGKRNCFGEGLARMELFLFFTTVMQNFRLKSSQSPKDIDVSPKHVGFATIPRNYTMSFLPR
The data set can be described thus: Inhibition of CYP2A6 in human liver microsomes assessed as coumarin 7-hydroxylation at 100 uM after 15 mins. In kind it is ADME, Microsome. Conditions: probe coumarin (7-hydroxylation).

For data set [3], the target named is T3, CYP2C8 (Homo sapiens, UniProt P10632).
T3 sequence (P10632 whole entry): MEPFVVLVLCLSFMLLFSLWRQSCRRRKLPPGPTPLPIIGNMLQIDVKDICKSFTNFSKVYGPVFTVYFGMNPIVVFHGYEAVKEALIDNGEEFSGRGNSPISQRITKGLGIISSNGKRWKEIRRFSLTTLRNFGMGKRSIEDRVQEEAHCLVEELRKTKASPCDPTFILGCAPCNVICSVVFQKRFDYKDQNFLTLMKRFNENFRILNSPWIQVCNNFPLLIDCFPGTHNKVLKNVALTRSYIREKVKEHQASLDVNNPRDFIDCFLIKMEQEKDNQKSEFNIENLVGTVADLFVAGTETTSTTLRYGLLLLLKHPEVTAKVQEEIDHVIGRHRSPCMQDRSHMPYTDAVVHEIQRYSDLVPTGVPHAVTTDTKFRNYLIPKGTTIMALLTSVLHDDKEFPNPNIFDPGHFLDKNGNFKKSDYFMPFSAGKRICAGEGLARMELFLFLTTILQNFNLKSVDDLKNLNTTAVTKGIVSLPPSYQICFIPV
The data set can be described thus: Inhibition of CYP2C8 in human liver microsomes assessed as amodiquine N-deethylation at 100 uM after 15 mins. In kind it is ADME, Microsome. Conditions: probe amodiquine (N-deethylation).

For data set [4], the target named is CYP2D6 (Homo sapiens, UniProt P10635). Put plainly: Inhibition of CYP2D6 in human liver microsomes assessed as dextromethorphan O-demethylation at 100 uM after 30 mins. In kind it is ADME, Microsome. Conditions: probe dextromethorphan (O-demethylation).
For data set [5], the target named is T4, Cytochrome P450 2B6 (Homo sapiens, UniProt P20813).
T4 sequence (P20813 whole entry): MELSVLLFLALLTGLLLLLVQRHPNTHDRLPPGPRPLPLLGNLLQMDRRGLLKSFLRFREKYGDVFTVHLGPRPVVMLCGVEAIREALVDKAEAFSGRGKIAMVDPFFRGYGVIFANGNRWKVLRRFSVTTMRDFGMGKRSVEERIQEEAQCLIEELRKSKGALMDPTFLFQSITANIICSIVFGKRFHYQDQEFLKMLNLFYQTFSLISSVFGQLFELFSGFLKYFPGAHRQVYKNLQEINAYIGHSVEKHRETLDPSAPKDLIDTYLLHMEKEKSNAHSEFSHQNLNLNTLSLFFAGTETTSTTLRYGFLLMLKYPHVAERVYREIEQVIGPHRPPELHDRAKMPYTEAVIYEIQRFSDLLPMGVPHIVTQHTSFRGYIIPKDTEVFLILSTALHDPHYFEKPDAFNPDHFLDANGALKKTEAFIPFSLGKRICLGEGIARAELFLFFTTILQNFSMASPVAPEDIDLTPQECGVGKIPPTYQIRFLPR
The data set can be described thus: Inhibition of CYP2B6 in human liver microsomes assessed as 8-hydroxyefavirenz 14-hydroxylation after 10 mins. It is filed as ADME, Microsome.

In data set [6] the target is T4, Cytochrome P450 2B6. Put plainly: Inhibition of CYP2B6 in human liver microsomes using efavirenz as probe after 10 mins. In kind it is ADME, Microsome. In short, it runs like this:
(§1)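 Ethyl acetate extraction under alkaline pH; 8-hydroxyefavirenz measured by HPLC-UV at 245 nm with ritonavir internal standard. IC50 from log concentration versus percent activity remaining.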

Data set [7] has as its target T4, Cytochrome P450 2B6. The data set can be described thus: Inhibition of CYP2B6 in human liver microsomes using 8-hydroxyefavirenz as probe after 10 mins. In kind it is ADME, Microsome.
For data set [8], the target named is T4, Cytochrome P450 2B6. Put plainly: Inhibition of CYP2B6 in human liver microsomes at 10 uM preincubated for 5 to 30 mins. It is filed as ADME, Microsome. In short, it runs like this: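 Efavirenz (final 100 μM) then added and incubated 10 min with cofactors. Activity compared with 0-min controls lacking inhibitor and NADPH.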
In data set [9] the target is T4, Cytochrome P450 2B6. The data set can be described thus: Inhibition of CYP2B6 in human liver microsomes assessed as efavirenz 8-hydroxylation at 10 uM after 60 mins. In kind it is ADME, Microsome. As to conditions: 1 h.
The target in data set [10] is T4, Cytochrome P450 2B6. Put plainly: Inhibition of CYP2B6 in human liver microsomes assessed as metabolite formation at 10 uM preincubated for 60 mins. In kind it is ADME, Microsome.
Data set [11] concerns the target T4, Cytochrome P450 2B6. The data set can be described thus: Inhibition of human CYP2B6 expressed in baculovirus assessed as voriconazole N-oxide formation. It is filed as ADME.
Data set [12] has as its target T4, Cytochrome P450 2B6. Put plainly: Inhibition of CYP2B6 in human liver microsomes assessed as efavirenz 8-hydroxylation after 10 mins by Dixon plot analysis. In kind it is ADME, Microsome. In short, it runs like this:
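8-Hydroxyefavirenz measured by HPLC-UV. Ki from nonlinear regression to competitive, noncompetitive and uncompetitive models, chosen using Dixon plots.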

Data set [13] addresses T4, Cytochrome P450 2B6. The data set can be described thus: Inhibition of CYP2B6 in human liver microsomes assessed as bupropion 4-hydroxylation after 15 mins by Dixon plot analysis. It is filed as ADME, Microsome.
The target in data set [14] is T4, Cytochrome P450 2B6. Put plainly: Inhibition of CYP2B6 in human liver microsomes assessed as efavirenz 8-hydroxylation after 10 mins. It is filed as ADME, Microsome. In short, it runs like this: as §1
Data set [15] has as its target CYP3A (Homo sapiens, UniProt P08684+P20815+P24462+Q9HB55). The data set can be described thus: Inhibition of CYP3A in human liver microsomes assessed as midazolam 1'- hydroxylation after 5 mins. It is filed as ADME, Microsome. Conditions: probe midazolam (1'-hydroxylation). In short, it runs like this: (§2)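 1′-Hydroxymidazolam measured by HPLC-UV at 230 nm with desmethyldiazepam internal standard. IC50 from log concentration versus percent activity remaining.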

A short description of data set [16]: Inhibition of CYP3A using felodipine as probe. It is filed as ADME.
Data set [17] in a line: Inhibition of CYP3A using nifedipine as probe. In kind it is ADME.
The nature of data set [18]: Inhibition of CYP3A using testosterone as probe. In kind it is ADME.
Data set [19] in a line: Inhibition of CYP3A using midazolam as probe. It is filed as ADME. In short, it runs like this: as §2
Data set [20] addresses T4, Cytochrome P450 2B6. The data set can be described thus: Inhibition of CYP2B6 in human liver microsomes using bupropion as probe after 15 mins.
The target in data set [21] is T4, Cytochrome P450 2B6. Put plainly: Inhibition of CYP2B6 in human liver microsomes assessed as bupropion 4-hydroxylation after 15 mins.

A value given as a limit tells only on which side of the number the result lay.

Chain of CYP2D6 (P10635 whole entry): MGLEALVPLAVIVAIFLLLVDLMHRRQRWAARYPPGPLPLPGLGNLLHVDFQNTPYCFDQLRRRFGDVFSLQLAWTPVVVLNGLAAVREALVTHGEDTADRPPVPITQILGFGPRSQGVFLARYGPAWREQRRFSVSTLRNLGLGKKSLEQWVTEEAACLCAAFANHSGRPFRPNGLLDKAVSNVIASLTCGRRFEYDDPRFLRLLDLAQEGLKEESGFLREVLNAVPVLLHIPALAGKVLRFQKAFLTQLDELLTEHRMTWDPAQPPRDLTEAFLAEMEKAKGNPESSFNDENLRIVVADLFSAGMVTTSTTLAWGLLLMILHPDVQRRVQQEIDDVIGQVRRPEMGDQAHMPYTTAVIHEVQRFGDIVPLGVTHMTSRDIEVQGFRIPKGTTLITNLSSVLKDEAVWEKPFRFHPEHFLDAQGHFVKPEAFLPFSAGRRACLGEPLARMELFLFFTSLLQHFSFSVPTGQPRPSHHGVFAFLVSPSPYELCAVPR

For `C[C@@H](c1ncncc1F)[C@](O)(Cn1cncn1)c1ccc(F)cc1F` [VORICONAZOLE], the inhibition at 0.5 h, 100 µM in data set [1] and in data set [4] was below 25% each time. Also, the inhibition at 0.25 h, 100 µM in [2] and in [3] was below 25% each time. For the same molecule, the IC50 was 790 nM in data set [5]; 1710 nM in data set [6]; 790 nM in data set [7]; 12200 nM in data set [11]; 1710 nM in data set [14]; 50000 nM in data set [16]. In addition, the IC50 is 10500 nM in [17]; 54000 nM in data set [18]; 10500 nM in data set [19]; 1190 nM in data set [20]; 1190 nM in data set [21]. For the same molecule, the “inhibition (INH)” value is “Not Active” in [8], “Not Active” in data set [9] and “Active” in data set [10]. Besides, the Ki in data set [12] was 400 nM; in data set [13], 340 nM. Also, in data set [15], the IC50 at 5 min is 2900 nM.
